We go through 1 compound from ChEMBL document CHEMBL5661979, “Pharmacological inhibition of BMK1 suppresses tumor growth through promyelocytic leukemia protein” (Cancer Cell, 2010).

A short description of assay [1]: Inhibition of MSK1/2 domain 1 in human HeLa cells lysate at 10 uM pre incubated for 15 mins followed by ATP acyl phosphate probe addition and measured after 10 mins by LC-MS/MS analysis relative to control. Particulars: 25 min, condition cancer.
The target of assay [2] is Non-receptor tyrosine-protein kinase TNK1 (Homo sapiens, UniProt Q13470). Description: Binding affinity to TNK1 (unknown origin) assessed as dissociation constant by ATP-competition binding assay.
Assay [3] concerns the target Protein kinase C theta type (Homo sapiens, UniProt Q04759). The assay is described as follows: Inhibition of PKCtheta in human HeLa cells lysate at 50 uM pre incubated for 15 mins followed by ATP acyl phosphate probe addition and measured after 10 mins by LC-MS/MS analysis relative to control. Format: subcellular. As to conditions: time 25.0 min.
Assay [4] is described as follows: Inhibition of NEK6/7 in human HeLa cells lysate at 10 uM pre incubated for 15 mins followed by ATP acyl phosphate probe addition and measured after 10 mins by LC-MS/MS analysis relative to control. As to conditions: 25 min, condition cancer.
Assay [5] deals with Mitogen-activated protein kinase kinase kinase 5 (Homo sapiens, UniProt Q99683). Description: Inhibition of MAP3K5 in human HeLa cells lysate pre incubated for 15 mins followed by ATP acyl phosphate probe addition and measured after 10 mins by LC-MS/MS analysis. Format: subcellular.
Sequence of Mitogen-activated protein kinase kinase kinase 5 (Q99683 whole entry): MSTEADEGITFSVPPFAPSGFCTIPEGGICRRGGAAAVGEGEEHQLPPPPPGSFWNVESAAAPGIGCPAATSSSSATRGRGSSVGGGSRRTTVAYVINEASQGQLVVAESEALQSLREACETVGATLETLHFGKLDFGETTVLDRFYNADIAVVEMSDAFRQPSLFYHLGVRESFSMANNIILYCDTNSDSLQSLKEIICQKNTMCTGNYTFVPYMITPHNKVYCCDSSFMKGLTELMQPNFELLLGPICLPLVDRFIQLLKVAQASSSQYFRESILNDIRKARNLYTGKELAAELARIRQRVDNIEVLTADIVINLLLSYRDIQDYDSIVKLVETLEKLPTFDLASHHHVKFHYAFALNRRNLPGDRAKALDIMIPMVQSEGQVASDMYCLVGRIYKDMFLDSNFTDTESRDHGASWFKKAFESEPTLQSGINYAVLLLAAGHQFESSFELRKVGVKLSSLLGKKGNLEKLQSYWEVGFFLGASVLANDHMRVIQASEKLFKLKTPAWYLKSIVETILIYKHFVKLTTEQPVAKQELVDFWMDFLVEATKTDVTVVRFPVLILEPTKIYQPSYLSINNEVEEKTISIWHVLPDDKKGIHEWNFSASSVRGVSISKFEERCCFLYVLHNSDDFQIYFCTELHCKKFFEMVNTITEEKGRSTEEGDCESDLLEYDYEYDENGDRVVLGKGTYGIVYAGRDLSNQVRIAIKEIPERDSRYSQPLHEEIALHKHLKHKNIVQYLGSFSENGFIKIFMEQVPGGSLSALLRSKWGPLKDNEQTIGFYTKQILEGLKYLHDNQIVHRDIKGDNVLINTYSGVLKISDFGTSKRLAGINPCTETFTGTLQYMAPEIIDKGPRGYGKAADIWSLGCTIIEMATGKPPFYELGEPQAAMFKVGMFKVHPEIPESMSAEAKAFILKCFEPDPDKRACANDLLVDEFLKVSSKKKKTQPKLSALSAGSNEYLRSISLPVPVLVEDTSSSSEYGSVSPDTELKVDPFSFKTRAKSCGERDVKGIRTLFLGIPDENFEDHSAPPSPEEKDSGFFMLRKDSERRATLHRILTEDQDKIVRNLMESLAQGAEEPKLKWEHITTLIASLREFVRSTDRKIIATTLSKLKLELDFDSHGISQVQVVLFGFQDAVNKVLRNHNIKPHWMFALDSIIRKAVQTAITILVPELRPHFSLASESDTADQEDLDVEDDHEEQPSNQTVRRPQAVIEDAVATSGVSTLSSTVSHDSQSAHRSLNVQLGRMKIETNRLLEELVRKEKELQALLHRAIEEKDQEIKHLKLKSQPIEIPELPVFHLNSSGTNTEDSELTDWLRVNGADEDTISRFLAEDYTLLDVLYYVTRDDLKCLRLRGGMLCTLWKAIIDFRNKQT
In assay [6] the target is Cyclin-dependent kinase 11B (Homo sapiens, UniProt P21127). The assay is described as follows: Inhibition of PITSLRE in human HeLa cells lysate at 10 uM pre incubated for 15 mins followed by ATP acyl phosphate probe addition and measured after 10 mins by LC-MS/MS analysis relative to control. Format: subcellular. As to conditions: time 25.0 min.
Sequence of Cyclin-dependent kinase 11B (P21127 whole entry, canonical isoform): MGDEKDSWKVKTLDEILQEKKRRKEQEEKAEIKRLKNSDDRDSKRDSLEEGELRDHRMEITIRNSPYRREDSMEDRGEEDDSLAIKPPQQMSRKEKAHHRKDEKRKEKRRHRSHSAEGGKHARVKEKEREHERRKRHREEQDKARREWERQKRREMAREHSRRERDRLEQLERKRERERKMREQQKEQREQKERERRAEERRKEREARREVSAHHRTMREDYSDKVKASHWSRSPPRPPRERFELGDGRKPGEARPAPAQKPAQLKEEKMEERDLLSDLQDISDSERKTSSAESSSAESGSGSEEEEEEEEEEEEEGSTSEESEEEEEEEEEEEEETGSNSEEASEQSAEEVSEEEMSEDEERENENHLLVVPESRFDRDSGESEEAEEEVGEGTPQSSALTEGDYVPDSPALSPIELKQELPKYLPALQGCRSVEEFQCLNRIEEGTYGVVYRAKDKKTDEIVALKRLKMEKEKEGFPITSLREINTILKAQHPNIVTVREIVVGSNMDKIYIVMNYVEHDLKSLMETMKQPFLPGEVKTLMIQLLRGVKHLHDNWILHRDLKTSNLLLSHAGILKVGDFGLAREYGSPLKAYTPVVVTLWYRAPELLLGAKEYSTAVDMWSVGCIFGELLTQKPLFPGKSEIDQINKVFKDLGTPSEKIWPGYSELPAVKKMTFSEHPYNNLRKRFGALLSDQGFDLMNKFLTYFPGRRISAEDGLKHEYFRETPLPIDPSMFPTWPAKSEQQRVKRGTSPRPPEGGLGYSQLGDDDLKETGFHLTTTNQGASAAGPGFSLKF
For assay [7], the target named is T1, Phosphorylase b kinase gamma catalytic chain, liver/testis isoform (Homo sapiens) (UniProt P15735).
T1 sequence (whole entry): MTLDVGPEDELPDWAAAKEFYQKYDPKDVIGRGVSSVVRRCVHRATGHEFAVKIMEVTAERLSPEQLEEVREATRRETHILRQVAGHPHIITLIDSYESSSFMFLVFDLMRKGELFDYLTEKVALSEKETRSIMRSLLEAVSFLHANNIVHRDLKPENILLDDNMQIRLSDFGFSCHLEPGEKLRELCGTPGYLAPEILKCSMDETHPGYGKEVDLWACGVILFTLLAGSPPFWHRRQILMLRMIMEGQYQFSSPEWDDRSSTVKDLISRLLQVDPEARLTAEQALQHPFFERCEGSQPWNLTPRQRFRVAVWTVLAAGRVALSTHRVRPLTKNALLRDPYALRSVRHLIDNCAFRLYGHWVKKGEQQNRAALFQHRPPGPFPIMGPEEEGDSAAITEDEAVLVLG
Description: Inhibition of PHKg2 in human HeLa cells lysate at 10 uM pre incubated for 15 mins followed by ATP acyl phosphate probe addition and measured after 10 mins by LC-MS/MS analysis relative to control. Particulars: time 25.0 min. It counts as subcellular.

Assay [8] deals with Phosphatidylinositol 4-kinase beta (Homo sapiens, UniProt Q9UBF8). Description: Inhibition of PIK4CB in human HeLa cells lysate at 10 uM pre incubated for 15 mins followed by ADP acyl phosphate probe addition and measured after 10 mins by LC-MS/MS analysis relative to control. Particulars: time 25.0 min. It counts as subcellular.
Sequence of Phosphatidylinositol 4-kinase beta (Q9UBF8 2-816 limits assumed): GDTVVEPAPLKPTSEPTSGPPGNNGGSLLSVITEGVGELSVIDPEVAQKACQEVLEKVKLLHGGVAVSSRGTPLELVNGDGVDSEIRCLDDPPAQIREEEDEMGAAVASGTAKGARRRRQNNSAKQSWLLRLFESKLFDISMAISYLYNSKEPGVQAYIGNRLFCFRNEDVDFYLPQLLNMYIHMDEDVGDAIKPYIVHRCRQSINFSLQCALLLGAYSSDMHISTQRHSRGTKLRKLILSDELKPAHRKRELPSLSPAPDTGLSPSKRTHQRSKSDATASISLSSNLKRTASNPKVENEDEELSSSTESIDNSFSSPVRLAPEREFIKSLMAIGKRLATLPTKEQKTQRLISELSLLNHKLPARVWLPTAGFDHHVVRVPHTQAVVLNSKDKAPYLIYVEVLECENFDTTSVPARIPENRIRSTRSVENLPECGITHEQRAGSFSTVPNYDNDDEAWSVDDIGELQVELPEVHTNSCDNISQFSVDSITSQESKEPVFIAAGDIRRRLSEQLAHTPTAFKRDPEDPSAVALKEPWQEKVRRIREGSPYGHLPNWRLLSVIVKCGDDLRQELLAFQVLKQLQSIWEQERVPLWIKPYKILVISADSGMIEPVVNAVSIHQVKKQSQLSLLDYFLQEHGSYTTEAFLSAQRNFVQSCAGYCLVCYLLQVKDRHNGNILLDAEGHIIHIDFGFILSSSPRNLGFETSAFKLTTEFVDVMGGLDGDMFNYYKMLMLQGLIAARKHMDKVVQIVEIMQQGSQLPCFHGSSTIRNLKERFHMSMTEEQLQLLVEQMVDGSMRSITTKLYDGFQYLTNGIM
In assay [9] the target is Calcium/calmodulin-dependent protein kinase type II subunit gamma (Homo sapiens, UniProt Q13555). Description: Inhibition of CAMK2g in human HeLa cells lysate pre incubated for 15 mins followed by ADP acyl phosphate probe addition and measured after 10 mins by LC-MS/MS analysis. It counts as subcellular. Summed up:
(§1)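 KiNativ-type profiling in HeLa lysate (5 mg/mL total protein). Lysate preincubated 15 min with inhibitor at 50, 10, 2, 0.8 or 0 μM, then ATP or ADP acylphosphate probe added (5 μM final) for 10 min. Reaction stopped with urea and analysed by targeted MS, using up to four fragment ions per kinase peptide-probe conjugate. % inhibition calculated against untreated lysate. Duplicate reactions.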

The target of assay [10] is Calcium/calmodulin-dependent protein kinase type II subunit delta (Homo sapiens, UniProt Q13557). Description: Inhibition of CAMK2d in human HeLa cells lysate pre incubated for 15 mins followed by ATP acyl phosphate probe addition and measured after 10 mins by LC-MS/MS analysis. It counts as subcellular. Summed up:
as §1

Assay [11] addresses Calcium/calmodulin-dependent protein kinase kinase 1 (Homo sapiens, UniProt Q8N5S9). The assay is described as follows: Inhibition of CAMKK1 in human HeLa cells lysate at 2 uM pre incubated for 15 mins followed by ADP acyl phosphate probe addition and measured after 10 mins by LC-MS/MS analysis relative to control. As to conditions: time 25.0 min. It counts as subcellular. In a few lines:
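KiNativ profiling in HeLa lysate (5 mg/mL total protein). Lysate incubated 15 min with inhibitor at 50, 10, 2, 0.8 or 0 μM. ATP or ADP acylphosphate probe then added (5 μM final) and reacted 10 min. Reaction stopped with urea and analysed by targeted MS, using up to four fragment ions per kinase peptide-probe conjugate. % inhibition taken against untreated lysate. Run in duplicate.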

Assay [12] concerns the target Serine/threonine-protein kinase DCLK2 (Homo sapiens) (UniProt Q8N568). The assay is described as follows: Inhibition of DCAMKL2 (unknown origin) assessed as remaining activity at 10 uM by ATP-competition binding assay relative to control.
The target in assay [13] is Mitogen-activated protein kinase 14 (Homo sapiens, UniProt Q16539). Description: Inhibition of p38a in human HeLa cells lysate at 10 uM pre incubated for 15 mins followed by ATP acyl phosphate probe addition and measured after 10 mins by LC-MS/MS analysis relative to control. It counts as subcellular. Particulars: time 25.0 min.
For assay [14], the target named is Interleukin-1 receptor-associated kinase 1 (Homo sapiens, UniProt P51617). Description: Inhibition of IRAK1 in human HeLa cells lysate pre incubated for 15 mins followed by ATP acyl phosphate probe addition and measured after 10 mins by LC-MS/MS analysis. It counts as subcellular.
Sequence of Interleukin-1 receptor-associated kinase 1 (P51617 whole entry): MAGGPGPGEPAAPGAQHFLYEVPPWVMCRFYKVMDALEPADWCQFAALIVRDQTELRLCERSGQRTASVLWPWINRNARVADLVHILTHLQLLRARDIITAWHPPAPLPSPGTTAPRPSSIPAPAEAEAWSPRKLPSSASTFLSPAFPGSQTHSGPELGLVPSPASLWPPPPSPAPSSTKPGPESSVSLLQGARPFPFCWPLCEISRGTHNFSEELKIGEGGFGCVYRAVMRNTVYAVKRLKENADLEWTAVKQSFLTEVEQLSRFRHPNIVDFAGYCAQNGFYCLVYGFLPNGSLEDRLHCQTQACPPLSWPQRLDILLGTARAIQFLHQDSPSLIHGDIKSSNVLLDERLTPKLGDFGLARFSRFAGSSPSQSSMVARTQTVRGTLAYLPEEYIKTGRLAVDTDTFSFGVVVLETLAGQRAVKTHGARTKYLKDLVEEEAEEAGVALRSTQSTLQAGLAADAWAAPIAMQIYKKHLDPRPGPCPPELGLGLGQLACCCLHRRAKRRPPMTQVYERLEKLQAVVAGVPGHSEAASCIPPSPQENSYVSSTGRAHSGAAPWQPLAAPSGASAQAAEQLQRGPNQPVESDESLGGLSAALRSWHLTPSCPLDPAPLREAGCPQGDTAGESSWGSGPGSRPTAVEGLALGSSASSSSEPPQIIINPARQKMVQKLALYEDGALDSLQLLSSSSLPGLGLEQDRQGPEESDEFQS
In assay [15] the target is Serine/threonine-protein kinase 24 (Homo sapiens, UniProt Q9Y6E0). The assay is described as follows: Inhibition of MST3 in human HeLa cells lysate at 50 uM pre incubated for 15 mins followed by ADP acyl phosphate probe addition and measured after 10 mins by LC-MS/MS analysis relative to control. Format: subcellular. As to conditions: time 25.0 min.
Assay [16] concerns the target Serine/threonine-protein kinase B-raf (Homo sapiens, UniProt P15056). Description: Inhibition of BRAF in human HeLa cells lysate pre incubated for 15 mins followed by ATP acyl phosphate probe addition and measured after 10 mins by LC-MS/MS analysis. It counts as subcellular. In a few lines: as §1

Sequence of Calcium/calmodulin-dependent protein kinase type II subunit gamma (Q13555 whole entry, the tested form may be a part): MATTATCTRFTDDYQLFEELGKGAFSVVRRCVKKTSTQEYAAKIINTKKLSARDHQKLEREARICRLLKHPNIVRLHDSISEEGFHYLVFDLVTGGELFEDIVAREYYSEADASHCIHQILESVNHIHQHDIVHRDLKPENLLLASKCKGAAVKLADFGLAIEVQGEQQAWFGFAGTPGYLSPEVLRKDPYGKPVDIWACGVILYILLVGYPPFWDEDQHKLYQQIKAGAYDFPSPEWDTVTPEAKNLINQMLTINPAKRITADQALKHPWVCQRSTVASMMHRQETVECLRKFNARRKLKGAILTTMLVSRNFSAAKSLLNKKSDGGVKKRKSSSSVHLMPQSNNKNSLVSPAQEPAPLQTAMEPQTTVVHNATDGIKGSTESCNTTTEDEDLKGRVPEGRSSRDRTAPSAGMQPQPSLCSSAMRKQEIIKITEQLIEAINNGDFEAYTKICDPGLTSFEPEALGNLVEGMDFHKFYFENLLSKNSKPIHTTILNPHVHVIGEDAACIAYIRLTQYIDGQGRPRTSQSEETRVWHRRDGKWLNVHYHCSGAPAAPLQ
Sequence of Protein kinase C theta type (Q04759 whole entry, looked up): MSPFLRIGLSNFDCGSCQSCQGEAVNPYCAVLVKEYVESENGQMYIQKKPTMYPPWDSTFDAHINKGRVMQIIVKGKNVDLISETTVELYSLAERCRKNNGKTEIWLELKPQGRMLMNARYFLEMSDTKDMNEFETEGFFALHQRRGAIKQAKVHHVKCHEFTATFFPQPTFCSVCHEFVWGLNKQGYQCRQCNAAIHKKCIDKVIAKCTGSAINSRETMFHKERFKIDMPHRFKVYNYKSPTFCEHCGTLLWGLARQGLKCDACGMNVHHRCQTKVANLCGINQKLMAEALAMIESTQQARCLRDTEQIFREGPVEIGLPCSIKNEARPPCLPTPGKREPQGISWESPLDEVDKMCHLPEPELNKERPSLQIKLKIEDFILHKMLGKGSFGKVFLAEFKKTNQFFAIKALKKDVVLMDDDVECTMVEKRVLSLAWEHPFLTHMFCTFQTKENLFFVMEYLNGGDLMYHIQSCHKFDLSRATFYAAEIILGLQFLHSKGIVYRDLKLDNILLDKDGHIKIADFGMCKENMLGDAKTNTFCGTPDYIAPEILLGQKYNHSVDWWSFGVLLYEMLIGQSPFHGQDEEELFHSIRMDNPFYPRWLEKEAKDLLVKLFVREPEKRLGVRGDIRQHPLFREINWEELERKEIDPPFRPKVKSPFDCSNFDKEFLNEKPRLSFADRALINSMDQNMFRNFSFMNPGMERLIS

A word on the inhibition: it is the drop in the measured response relative to a control, in per cent. As a reminder, the Kd is a measure of binding affinity in units of concentration. What is called IC50 is the point on the concentration scale where inhibition reaches its midpoint. Consider `CCOc1cc(N2CCC(O)CC2)ccc1Nc1ncc2c(n1)N(C)c1ccccc1C(=O)N2C`, for which the inhibition at 10 µM is -10.6% in assay [1] and -10.7% in [4]. Moreover, the Kd in [2] came to 0.89 µM. Further, the inhibition in [3] is 1.8%; in [6] it was 0.3%; in assay [7], -4.9%; in assay [8], 1.1%; in assay [11], -5.2%; in assay [13] it was -4%. Also, the inhibition in assay [15] was -8.5%. In addition, the IC50 in assay [5], in assay [9], in assay [10], in [14] and in [16] was greater than 50 µM each time. Besides, in assay [12], the Activity was 0.65%.
